Results from different studies.
Protocols differ between the studies behind these lines.
Cell line: HepG2
Effect on: cell growth or viability

Structure (SMILES)	method	time	CC50 [µM]
CCCCCCNC[C@H](O)c1cc(Cl)cc2c1-c1ccc(Cl)cc1C2	–	48 h	4.8
COCC(=O)N1CCC[C@H](C(=O)NCc2nc(-c3ccc(C)cc3)cs2)C1	ATP luminescence	96 h	> 50
O=C1c2[nH]cc3c2C(=NCC3)c2c(-c3ccc(O)cc3)c[nH]c21	MTT	72 h	0.3
O[C@@H](CN[C@H](COCC1CC1)Cc1ccccc1)c1cc(Cl)cc2c1-c1ccc(Cl)cc1C2	–	48 h	13.8
Cn1cc2c3c1C(=O)C(NCCc1ccc(O)cc1)=CC3=[N+](C)CC2	MTT	72 h	0.5
CCCCCCCNC[C@@H](O)c1cc(Cl)cc2c1-c1ccc(Cl)cc1C2	–	48 h	5
COCC(=O)N1CCC[C@H](C(=O)NCc2nc(-c3ccc(OC)cc3)cs2)C1	ATP luminescence	96 h	> 50
O[C@@H](CNCCCC(F)(F)F)c1cc(Cl)cc2c1-c1ccc(Cl)cc1C2	–	48 h	13.8
COC(CNC1=CC2=NCCc3c[nH]c(c32)C1=O)c1c[nH]c2ccccc12 (stereo not drawn)	MTT	72 h	20
CCOCC(=O)N1CCC[C@H](C(=O)NCc2nc(-c3ccc(C)nc3)cs2)C1	ATP luminescence	96 h	> 50
Cn1nc2c(=O)n(C3CC3)cnc2c1[C@](O)(c1cnc(C(F)(F)F)c(Cl)c1)C(F)(F)F	ATP luminescence	–	> 50
Cn1cc2c3c1C(=O)C(NCCc1ccc(O)cc1)=CC3=NCC2	MTT	72 h	1
CC[C@@](N)(c1cnc(C(F)(F)F)c(Cl)c1)c1c2ncn(C3CC3)c(=O)c2nn1C	ATP luminescence	–	> 50
COCC(=O)N1CCC[C@@H](C(=O)NCc2nc(-c3ccccc3)cs2)C1	ATP luminescence	96 h	> 50
O=C1C=C2NCCc3c[nH]c(c32)C1=O	MTT	72 h	50
